# GalR3 antag – blocks the human galanin receptor 3; O60755; HEK293 GalR3-CNG cAMP membrane potential fluorescence; galR3 body fused to GalR1 C-terminus; inhibition, % at 3 µM; 360,000 tested, 0.44% active;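 active = inhibition above the screen-wide average plus 3 SD, cut at about 13% in these data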;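 also: forskolin and galanin both at EC90 stimulate the cells; cAMP rise reported by CNG channel membrane potential dye signal; 0% = forskolin plus galanin with DMSO and 100% = forskolin alone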
# GPR7 antag – blocks human GPR7 receptor signaling; P48145; GPR7-expressing cells, fluorescence antagonist assay; inhibition, % at 4.4 µM; 290,000 tested, 1.1% active; AID 1861; in the data active = inhibition above about 16%, passing the limit was not always enough;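 also: cells stimulated with the agonist NPW; 0% = agonist with vehicle and 100% = vehicle without agonist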
# CHO parental Ca – counter-screen: ATP calcium response change in parental CHO cells | inhibition, % at 5.6 µM | parental CHO-K1, ATP-induced calcium, Fluo-8 fluorescence | 330,000 tested, 0.63% active;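 active = inhibition above that plate's mean sample inhibition plus 3 SD, cut at about 26% in these data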;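 also: 0% = ATP-challenged DMSO wells and 100% = DMSO wells without ATP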
#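 Material – parental CHO cells · Reagent – ATP stimulus · Compound – single nominal dose of 5.6 µM per compound · Detection – Fluo-8 fluorescence · Read-out basis – percent inhibition of calcium signal · Controls – ATP-challenged DMSO wells low, unchallenged DMSO wells high · Repeats – no replicates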
# OX1R antag-1 – antagonists of human orexin 1 receptor; inhibition, % at 5 µM; AID 434989; 330,000 tested, 0.43% active; CHO/OX1R cells, Fluo-8 calcium fluorescence, orexin A;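 active = inhibition above its plate's threshold, mean inhibition of all tested compounds on the plate plus 3 SD, cut at about 37% in these data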;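 also: 0% = orexin A challenge wells and 100% = SB-334867-A antagonist wells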
# Target sequence (O43613 whole entry, looked up): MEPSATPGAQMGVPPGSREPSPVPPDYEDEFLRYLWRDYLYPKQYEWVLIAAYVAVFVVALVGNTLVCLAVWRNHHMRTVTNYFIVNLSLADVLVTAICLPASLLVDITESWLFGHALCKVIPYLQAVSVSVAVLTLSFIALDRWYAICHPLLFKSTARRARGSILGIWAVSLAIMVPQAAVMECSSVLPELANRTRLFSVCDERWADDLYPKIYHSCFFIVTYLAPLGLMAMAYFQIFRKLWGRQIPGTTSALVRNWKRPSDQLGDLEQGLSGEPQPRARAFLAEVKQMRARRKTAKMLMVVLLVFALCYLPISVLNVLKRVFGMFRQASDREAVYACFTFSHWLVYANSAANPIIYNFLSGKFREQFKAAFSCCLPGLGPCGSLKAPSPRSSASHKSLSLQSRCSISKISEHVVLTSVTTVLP
# OX1R antag-2 – OX1R (human) antagonism. O43613. OX1R-expressing cells, FRET antagonist read-out. inhibition, % at 6.6 µM. 330,000 tested, 1.8% active. AID 485270; in the data active = inhibition mostly above about 38%, no sharp cut-off; inactive = mostly below about 40%;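 also: 0% = agonist challenge alone and 100% = reference antagonist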
# An asterisk follows results filed as active; · = no result shown. Hits are enriched below; roughly 3.1% of the tested compounds scored in any of these assays.
SMILES,GalR3 antag,GPR7 antag,CHO parental Ca,OX1R antag-1,OX1R antag-2
O=C(Nc1ccccc1C(=O)N1CCOCC1)c1ccc(F)cc1,-1,10,9,-14,18
CSCCC(NS(=O)(=O)c1ccc(Cl)cc1)C(=O)OCc1c(Cl)cccc1Cl (centres undefined),-7,-15,-10,-8,66*
c1csc(-c2nc(NCC3CCCO3)c3ccccc3n2)c1 (centres undefined),-12,-3,-24,-15,68*
O=c1[nH]c2cc(F)ccc2c2ccc(F)cc12,-3,·,·,·,·
COCC(=O)NC1CCN(CC(=O)Nc2ccc(OC)cc2[N+](=O)[O-])CC1,0,-2,-1,-21,41*
CC(=O)c1c(C)[nH]c(C(=O)OCc2nnc(-c3ccc([N+](=O)[O-])cc3)o2)c1C,-8,·,11,10,15
CCC(C)NC(=O)c1nn(Cc2ccccc2)c(=O)c2ccccc12 (centres undefined),-9,-5,-22,-32,25
CN1CCN(C(=O)c2ccc3c(c2)S(=O)(=O)c2ccccc2C3=O)CC1,2,-1,-8,-7,76*
O=C(NCC1COc2ccccc2O1)c1ccc(Cl)c(S(=O)(=O)N2CCCC2)c1 (centres undefined),-9,·,-14,31,34*
S=C(Nc1ccc(Br)cc1)NC1CCCC1,-2,-7,0,7,17
CC(C)c1[nH]nc2c1C(c1ccc(F)cc1)N(Cc1ccccc1)C2=O (centres undefined),-6,·,·,·,·
Cc1cc2c(cc1S(=O)(=O)N1CCN(c3cccc(C)c3C)CC1)OCCN2C,·,4,57*,-37,6
CC1(C(=O)NCc2ccccc2)CN(S(C)(=O)=O)CC(=O)N1Cc1ccco1 (centres undefined),-8,·,·,·,·
COc1ccc(/C=C2/SC(=S)NC2=O)cc1OCc1ccccc1,-6,-15,-14,-22,24
Cc1oc2c(c1C(=O)c1ccc(Cl)cc1)C(=O)C(=O)c1ccccc1-2,2,28*,·,·,·
COC(=O)CN1C(=S)N(c2ccc(OC)cc2)C(=O)/C1=C/c1ccc(N2CCOCC2)cc1,-5,-8,10,26,5
Cc1ccc(NC(=O)[C@@H](Cc2ccccc2)NC(=O)[C@H]2O[C@@H](n3ccc(=O)[nH]c3=O)[C@H](O)[C@@H]2O)cc1C,-7,·,·,·,·
CCN1CCN(CCNC(=O)c2ccc(/C=C3/Sc4ccccc4N(Cc4cccc(Cl)c4)C3=O)cc2)CC1,-3,13,-7,7,14
O=C(COC(=O)c1ccc2c(c1[N+](=O)[O-])C(=O)c1ccccc1C2=O)NC1CC1,1,-16,21,9,74*
CC(NC(=O)c1ccc(N(C)C)cc1)C1CC2CCC1C2 (centres undefined),-2,0,·,·,·
CCN(CC)CCCn1c(=S)[nH]c2ncccc2c1=O,-5,-2,1,1,8
O=[N+]([O-])c1ccc(S(=O)(=O)NCC2CC3CCC2C3)cc1 (centres undefined),-11,15,-9,-40,-2
CC(=O)Nc1cc([N+](=O)[O-])ccc1OCc1ccccc1,-3,·,·,·,·
O=C(O)c1c[nH]c2c([N+](=O)[O-])cccc2c1=O,-2,·,·,·,·
COc1ccc(CN2C[C@H](COCc3ccccc3)Oc3cccc(Oc4ccc(C(C)C)cc4)c3S2(=O)=O)cc1,-2,·,·,·,·
SMILES,GalR3 antag,GPR7 antag,CHO parental Ca,OX1R antag-1,OX1R antag-2
O=[N+]([O-])c1cc(-c2ccccc2)cc([N+](=O)[O-])c1O,-4,·,·,·,·
CN(C)c1ccc(N=Nc2ccc3ncccc3c2)cc1,-4,·,·,·,·
COc1ccc(S(=O)(=O)N(CC(=O)N/N=C/c2cccs2)c2cc(C)cc(C)c2)cc1OC,-9,-5,-26,35,50*
Cc1cc(=O)[nH]c(SCC(=O)Nc2ccc(N3CCCCC3)cc2)n1,-6,·,43*,37,9
COc1ccc(CCNC(=O)C2CC(c3ccc([N+](=O)[O-])cc3)=NO2)cc1 (centres undefined),3,0,-8,-23,32
O=C(C[n+]1ccc(/C=N/O)cc1)N(Cc1ccccc1)Cc1ccccc1,-5,-7,-3,0,53*
O=c1[nH][nH]c(=O)c2cc([N+](=O)[O-])ccc12,-4,·,-7,-14,52*
Cc1ccccc1C(=O)Oc1ccc2ccc(O)cc2c1,-2,-5,66*,16,19
COc1ccc(OC)c(-c2nnc3n2N=C(c2ccc(OC)c(OC4CCCC4)c2)CS3)c1,1,·,-2,21,7
O=c1oc2c3c(nn2c2ccccc12)CCCC3,1,6,-9,31,67*
CC(C)(C)n1nnnc1C(c1ccccn1)N(Cc1ccccc1)Cc1ccc(Cl)cc1 (centres undefined),-8,-1,-2,-20,10
CC(C)NC1=C(Cl)C(=O)c2ccccc2C1=O,2,-1,-4,-10,43*
NCCCC[C@@H]1NC(=O)[C@H](CCC(=O)O)NC(=O)c2cc([N+](=O)[O-])cc(I)c2SC[C@@H](C(=O)NCC(N)=O)NC1=O,2,-10,1,-3,42
CCn1c(SCC(=O)N(C)CC(=O)Nc2cccc(OC)c2)nnc1-c1ccco1,-4,·,-9,-11,40*
COc1ccc(Nc2ncccc2C(=O)Nc2ccccc2)cc1,-6,15,50*,-19,5
CC(C)(C)c1ccc(S(=O)(=O)NCC2CCN(C(=O)C(=O)c3cccs3)CC2)cc1,-7,·,·,·,·
S=c1nc(Cc2ccc(Cl)cc2)[nH]c2ccccc12,13*,-7,-22,-26,7
Cc1nc(SCC(=O)Nc2nc3ccccc3s2)c(C#N)c(C)c1C,-2,-10,-17,-17,53*
CN(C(=O)c1ccc(S(=O)(=O)N2CCCC2)cc1)C1CCCCC1,-3,6,-10,-25,4
Cc1ccc(S(=O)(=O)NC(CCCNC(=O)OCc2ccccc2)C(=O)O)cc1 (centres undefined),-4,·,·,·,·
c1ccc2nc3c(nc2c1)c1ccccc1n3CCN1CCOCC1,-4,-15,-17,-9,49*
O=C(Cc1ccccc1)NCC1CCCO1 (centres undefined),3,1,7,-5,29
Nc1ncc(Br)cc1S(=O)(=O)Nc1cc(C(F)(F)F)cc(C(F)(F)F)c1,-6,20,25,25,85*
Cc1cc(-c2ccc(C(C)C)c(S(=O)(=O)N3CC(=O)Nc4ccccc43)c2)on1,3,-4,-8,-2,39*
O=C(c1ccc(NS(=O)(=O)c2cccc([N+](=O)[O-])c2)cc1)N1CCCCCC1,-1,·,-10,-22,24
SMILES,GalR3 antag,GPR7 antag,CHO parental Ca,OX1R antag-1,OX1R antag-2
N=c1c(C(=O)NCC2CCCO2)cc2c(=O)n3ccccc3nc2n1C1CCCC1 (centres undefined),-11,-5,-29,-20,45*
COc1c(C)cc(C(O)c2ncc(-c3ccccc3F)[nH]2)cc1C (centres undefined),-2,·,·,·,·
O=C(CN1CCN(S(=O)(=O)c2ccc(Br)cc2)CC1)Nc1ccc2c(c1)OCO2,4,31*,-5,-16,4
NC(=O)CSc1nnc(-c2ccc(S(=O)(=O)N3CCCCC3)cc2)n1-c1ccccc1,-8,18,-2,-24,5
O=C(c1cc(COc2ccc(F)cc2Cl)on1)N1CCC(OCc2cccnc2)CC1,-2,-6,61*,45*,57
O=C(NCCc1ccccc1)C(=O)NCC1CCCN1S(=O)(=O)c1ccccc1 (centres undefined),-6,·,-13,-4,42*
